Assay results as given in ChEMBL document CHEMBL1151837, “Structural reassignment, absolute configuration, and conformation of hypurticin, a highly flexible polyacyloxy-6-heptenyl-5,6-dihydro-2H-pyran-2-one” (J Nat Prod, 2009).
≈ marks a conversion by molar mass, not a printed value.

Legend:
KB = assay: Cytotoxicity against human KB cells after 72 hrs by sulforhodamine B assay; assay type: functional, cell-based
Method in brief: (§1)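 Cells kept in RPMI 1640 with 10% FBS at 37 °C, 5% CO2, humidified. Log-phase cells treated in triplicate at 0.16–20.0 µg/mL for 72 h. Cell density read by sulforhodamine B. Value is the dose giving 50% inhibition of control growth (ED50). Ellipticine served as positive control.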

HEp-2 = assay: Cytotoxicity against human Hep2 cells after 72 hrs by sulforhodamine B assay; assay type: functional, cell-based; settings: HEp-2, 72 h; method in brief: as §1
HeLa [1] = assay: Cytotoxicity against human HeLa cells after 72 hrs by sulforhodamine B assay; assay type: functional, cell-based; method in brief: as §1
HeLa [2] = assay: Cell cycle arrest in human HeLa cells assessed as accumulation at G1 phase at 10 times IC50 after 48 hrs by flow cytometry; assay type: functional
Method in brief: (§2)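 HeLa cells in log phase exposed 48 h to compound in DMSO at ten times its cytotoxicity IC50. Fixed in cold 70% (v/v) EtOH, then stained 12 h at 4 °C with Triton X-100, trisodium citrate and RNase A, and filtered through nylon mesh. DNA content measured by flow cytometry gives the percentage of cells in G1, S and G2.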

HeLa [3] = assay: Cell cycle arrest in human HeLa cells assessed as accumulation at G2 phase at 10 times IC50 after 48 hrs by flow cytometry; assay type: functional; method in brief: as §2
HeLa [4] = assay: Cell cycle arrest in human HeLa cells assessed as accumulation at S phase at 10 times IC50 after 48 hrs by flow cytometry; assay type: functional; method in brief: as §2

| Compound | IC50 (KB) | IC50 (HEp-2) | IC50 (HeLa [1]) | Activity (HeLa [2]) | Activity (HeLa [3]) | Activity (HeLa [4]) |
| --- | --- | --- | --- | --- | --- | --- |
| Cc1c2ccncc2c(C)c2c1[nH]c1ccccc12 [ELLIPTECINE] | 0.4 µg/mL (≈ 1.62 µM) | 0.4 µg/mL (≈ 1.62 µM) | 0.4 µg/mL (≈ 1.62 µM) |  |  |  |
| CC(=O)O[C@H](/C=C\[C@H]1CC=CC(=O)O1)C[C@@H](OC(C)=O)[C@H](C)OC(C)=O [HYPTOLIDE] | 3.6 µg/mL (≈ 9.77 µM) | 6.2 µg/mL (≈ 16.8 µM) | 2.8 µg/mL (≈ 7.6 µM) | 34% | 7% | 57% |
| CC(=O)O[C@H]([C@@H](OC(C)=O)[C@H](/C=C\[C@H]1CC=CC(=O)O1)OC(C)=O)[C@H](C)OC(C)=O [SPICIGEROIDE] | 5.4 µg/mL (≈ 12.7 µM) | 9.4 µg/mL (≈ 22 µM) | 15.9 µg/mL (≈ 37.3 µM) | 40% | 23% | 34% |
